# The source made the active and inactive calls. No cut-off for these calls is given here.
# Tests used:
# [1] = Selectivity index, ratio of CC50 for HepG2.2.15 cells to IC50 for HBV; format: functional
# Outline: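 The index was calculated as CC50 divided by IC50. CC50 came from an 8-day MTT assay in HepG2.2.15 cells, and IC50 from fluorescent-PCR quantification of HBV DNA after treatment of confluent HepG2.2.15 cultures.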
# [2] = system: Hepatitis B virus; experiment: Inhibition of cytoplasmic HBV DNA synthesis in HepG2.2.15 cells after 8 days; format: functional, organism-based; settings: for IC50: HepG2.2.15, 192 h
# Outline: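 Confluent HepG2.2.15 cultures were treated with various doses. A 50 µL supernatant sample was added to extraction buffer, boiled for 10 min and centrifuged for 5 min, and aliquots were run in fluorescent PCR with HBV-specific primers and probe. IC50 was taken as the concentration giving 50% inhibition of cytoplasmic HBV DNA synthesis.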
SMILES,IC50 [2],Ratio CC50/IC50 [1],Activity [2]
CC(C)S(=O)(=O)n1c(N)nc2ccc(NC(=O)c3ccccc3F)cc21,940 nM,51,–
CC(C)S(=O)(=O)n1c(N)nc2cc(NC(=O)c3ccc(F)cc3)ccc21,3700 nM,9,–
Nc1ccn([C@@H]2CS[C@H](CO)O2)c(=O)n1 [LAMIVUDINE],–,>2632,–
Cc1ccc(S(=O)(=O)Nc2ccc3c(c2)nc(N)n3S(=O)(=O)C(C)C)cc1,16000 nM,9,–
CC(C)S(=O)(=O)n1c(N)nc2ccc(NS(=O)(=O)c3ccccc3)cc21,1500 nM,41,–
Cc1ccc(S(=O)(=O)Nc2ccc3nc(N)n(S(=O)(=O)C(C)C)c3c2)cc1,4800 nM,17,–
CC(C)S(=O)(=O)n1c(N)nc2ccc(NCc3ccccc3)cc21,–,–,inactive
Nc1ncnc2c1ncn2CCOCP(=O)(O)O [ADEFOVIR],1700 nM,34,–
CC(C)S(=O)(=O)n1c(N)nc2ccc(NC(=O)c3ccccc3)cc21,33700 nM,>15,–
CC(C)S(=O)(=O)n1c(N)nc2ccc(NC(=O)c3ccc(F)cc3)cc21,1200 nM,56,–

# Second part, led by results:
IC50 [2],SMILES,Ratio CC50/IC50 [1],Activity [2]
4200 nM,Cc1ccc(C(=O)Nc2ccc3nc(N)n(S(=O)(=O)C(C)C)c3c2)cc1,>119,–
10500 nM,CC(C)S(=O)(=O)n1c(N)nc2ccc(NS(=O)(=O)c3cccc([N+](=O)[O-])c3)cc21,5,–
700 nM,COc1cccc(CN(Cc2cccc(OC)c2)c2ccc3nc(N)n(S(=O)(=O)C(C)C)c3c2)c1,123,–
700 nM,CC(C)S(=O)(=O)n1c(N)nc2ccc(NC(=O)c3c(F)cccc3F)cc21,274,–
2000 nM,CC(C)S(=O)(=O)n1c(N)nc2cc(NC(=O)c3ccccc3)ccc21,>250,–
820 nM,CC(C)S(=O)(=O)n1c(N)nc2ccc(NC(=O)c3ccccc3Cl)cc21,107,–

# — ChEMBL document CHEMBL1139980, “Identification of 1-isopropylsulfonyl-2-amine benzimidazoles as a new class of inhibitors of hepatitis B virus” (Eur J Med Chem, 2007)
